{"source": "ChEMBL document CHEMBL1140583", "about": "“A polyacetylene compound from herbal medicine regulates genes associated with thrombosis in endothelial cells” (2007)", "format_in_all_cases": "functional, Homo sapiens", "key": {"HUVEC [1]": {"test_system": "HUVEC", "experiment": "Increase in solute carrier family 7, member 11 gene expression in HUVEC at 5 ug/ml after 4 hrs relative to control"}, "HUVEC [2]": {"test_system": "HUVEC", "experiment": "Decrease in zinc finger and BTB domain containing 16 gene expression in HUVEC at 5 ug/ml after 4 hrs relative to control"}, "HUVEC [3]": {"test_system": "HUVEC", "experiment": "Increase in SerpinB2 gene expression in HUVEC at 5 ug/ml after 4 hrs relative to control", "method_in_brief": "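HUVEC exposed to the purified compound at 5 μg/ml. SerpinB2 mRNA quantified by real-time RT-PCR against untreated control HUVEC, reported as log2 relative quantity (log2RQ). The same SerpinB2 RT-PCR read-out guided activity-based fractionation of the herbal extract.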"}, "HUVEC [4]": {"test_system": "HUVEC", "experiment": "Decrease in perlecan gene expression in HUVEC at 5 ug/ml after 4 hrs relative to control"}, "HUVEC [5]": {"test_system": "HUVEC", "experiment": "Increase in COX2 gene expression in HUVEC at 5 ug/ml after 4 hrs relative to control"}, "HUVEC [6]": {"test_system": "HUVEC", "experiment": "Decrease in AT rich interactive domain 1A gene expression in HUVEC at 5 ug/ml after 4 hrs relative to control"}, "HUVEC [7]": {"test_system": "HUVEC", "experiment": "Increase in TI-PARP gene expression in HUVEC at 5 ug/ml after 4 hrs relative to control"}, "HUVEC [8]": {"test_system": "HUVEC", "experiment": "Decrease in mesenchyme homebox2 gene expression in HUVEC at 5 ug/ml after 4 hrs relative to control"}, "HUVEC [9]": {"test_system": "HUVEC", "experiment": "Increase in CYP450, family 1, subfamily B, polypeptide 1 gene expression in HUVEC at 5 ug/ml after 4 hrs relative to control"}, "HUVEC [10]": {"test_system": "HUVEC", "experiment": "Decrease in ATP-binding cassette, subfamily G, member 1 gene expression in HUVEC at 5 ug/ml after 4 hrs relative to control"}}}
{"smiles": "C/C=C/C#CC#C/C=C/CCC(CCOC(C)=O)OC(C)=O", "note": "(stereo not given)", "values": [{"measurement": "Fold change", "setting": "HUVEC [1]", "result": 2.3}, {"measurement": "Fold change", "setting": "HUVEC [2]", "result": -2}, {"measurement": "Fold change", "setting": "HUVEC [3]", "result": 2}, {"measurement": "Fold change", "setting": "HUVEC [4]", "result": -1.7}, {"measurement": "Fold change", "setting": "HUVEC [5]", "result": 2}, {"measurement": "Fold change", "setting": "HUVEC [6]", "result": -1.9}, {"measurement": "Fold change", "setting": "HUVEC [7]", "result": 2.3}, {"measurement": "Fold change", "setting": "HUVEC [8]", "result": -2.1}, {"measurement": "Fold change", "setting": "HUVEC [9]", "result": 6.5}, {"measurement": "Fold change", "setting": "HUVEC [10]", "result": -1.9}]}
